TAAR1 ag: human TAAR1 agonists, primary screen, Fluo-8 calcium fluorescence, CHO RD-HGA16 cells; AID 624467, 2012; activation, % at 3 µM; 360,000 compounds, 0.99% hits; Trace amine-associated receptor 1 (Homo sapiens), Q96RJ0; vehicle wells 0%, saturating PEA agonist 100%;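 active = activation above the mean activation of all test compounds in the run plus 3 SD, cut at about 38% in these data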
Target sequence (Q96RJ0 whole entry, looked up): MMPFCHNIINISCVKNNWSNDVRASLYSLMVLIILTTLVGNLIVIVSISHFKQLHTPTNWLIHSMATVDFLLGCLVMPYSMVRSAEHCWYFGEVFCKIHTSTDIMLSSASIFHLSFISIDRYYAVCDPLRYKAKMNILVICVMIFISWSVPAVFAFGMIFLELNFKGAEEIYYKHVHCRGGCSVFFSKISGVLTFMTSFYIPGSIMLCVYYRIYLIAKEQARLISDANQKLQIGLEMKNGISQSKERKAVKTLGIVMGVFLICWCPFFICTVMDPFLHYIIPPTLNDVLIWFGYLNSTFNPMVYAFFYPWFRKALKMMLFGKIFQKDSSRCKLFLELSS
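Test system: RD-HGA16 (CHO) cells co-expressing Gα16 and hTAAR1; dosing: one-point dosing at 3 µM (nominal); timing: 17-24 h seeding, 75 min 37 °C dye, 30 min RT; signal: kinetic Fluo-8 calcium fluorescence; read-out basis: % activation relative to PEA EC100 response; controls: DMSO and PEA EC100; replicates: n 1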
TAAR1 antag: human TAAR1 antagonists, primary screen, Fluo-8 calcium fluorescence, CHO RD-HGA16 cells; Trace amine-associated receptor 1 (Homo sapiens), Q96RJ0; antagonist; inhibition, % at 3 µM; 360,000 compounds, 1.5% hits; AID 624466, 2012;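 active = inhibition above a per-plate cutoff, the mean inhibition of test compounds on that plate plus 3 SD, cut at about 49% in these data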;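 also: 0% = DMSO plus EC80 beta-PEA response and 100% = DMSO alone without agonist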
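Test system: CHO RD-HGA16 cells bearing hTAAR1 | Reagent: β-PEA, EC80 | Compound dosing: 3 µM, single point | Schedule: Dye loading 75 min at 37 °C, then 30 min room temperature | Signal: Calcium fluorescence with Fluo-8 | Evaluation: Percent inhibition of PEA-evoked calcium signal, max/basal emission ratio | Control set: DMSO-only wells and EC80 β-PEA-stimulated wells | Repeats: Singlicate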
NS3 helicase inh: inhibitors of HCV NS3 helicase, primary screen, biochemical, Cy5 molecular beacon fluorescence; Hepatitis C virus NS3 helicase; NS3 helicase DNA unwinding; inhibition, % at 10.9 µM; 290,000 compounds, 0.56% hits;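 active = inhibition above the mean of all tested compounds plus 3 SD, set per campaign, cut at about 35% in these data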;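 also: 0% = DMSO wells and 100% = thioflavine S control wells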
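Measured by: Cy5 fluorescence, 0 and 60 min reads / Assay system: NS3 helicase fragment of HCV / Control set: low DMSO, high thioflavine S at 110 µM / Times: 1 h reaction at 25 °C, ATP-initiated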
rCAG binder: binders of r(CAG) RNA repeats, primary screen, biochemical, fluorescence; r(CAG) RNA repeat, TO-PRO-1 dye displacement fluorescence; inhibition, % at 3 µM; 370,000 compounds, 1.3% hits;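 active = inhibition above the plate cutoff, the mean of all test compounds on that plate plus 3 SD, cut at about 35% in these data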;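 also: 0% = DMSO alone and 100% = 100 µM mitoxantrone as full dye displacement; higher means more dye released from RNA so lower well fluorescence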
core dimer inh: inhibitors of HCV core protein dimerization, primary screen, biochemical, TR-FRET, high-throughput; 300,000 compounds, 0.33% hits; inhibition, % at 5 µM; TR-FRET GST/Flag-core106 dimerization, 1536-well; AID 1899, 2009;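 active = inhibition above the mean of all tested compounds plus 3 SD, set per screening campaign, cut at about 45% in these data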
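System: GST-tagged and Flag-tagged HCV core protein residues 1-106 / Input: core106 proteins, GST 13.5 nM and Flag 17 nM / Buffer or medium: KF-containing HEPES buffer, pH 7.45, DTT, CHAPS, BSA / Probe or stimulus: Eu-anti-GST and XL665-anti-Flag labelled anti-tag antibodies / Schedule: 4 h, 22.5 °C incubation / Technique: TR-FRET 671 and 617 nm emission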
nonsel antag count: nonselective antagonists in TAAR1 counter-screen cells, counter-screen for hTAAR1 antagonist project, cell-based, fluorescence, calcium. shares compounds with TAAR1 antag. counterscreen cell line, antagonist mode. inhibition, % at 3 µM. 2,400 compounds, 77% hits. AID 651780, 2012; in the data active = inhibition above about 22%;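 also: CHO-Ga16 host cells stimulated with ATP at an EC80 level; 0% = agonist EC80 plus vehicle and 100% = vehicle without agonist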
TAAR1 ant conf: human TAAR1 antagonists, retest of hits, confirmation, cell-based, fluorescence | 2,400 compounds, 40% hits | shares compounds with TAAR1 antag | TAAR1-expressing cells, fluorescence antagonist read-out | inhibition, % at 3 µM; in the data active = inhibition above about 49%;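 also: CHO-Ga16 host cells challenged with agonist PEA near its EC80; 0% = agonist at EC80 plus vehicle and 100% = vehicle with no agonist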
Ga16 ag counter: calcium activation in Ga16-expressing cells, counter-screen for TAAR1 antagonist project, cell-based, fluorescence. shares compounds with TAAR1 antag. agonist counterscreen. activation, % at 3 µM. 2,400 compounds, 18% hits. AID 651953, 2012; in the data active = activation above about 12%;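 also: 0% = vehicle wells and 100% = saturating stimulus response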
TAAR1 ag count: TAAR1 activation by candidate antagonists – cell-based, fluorescence, counter-screen for TAAR1 antagonist project; 2,400 compounds, 2% hits; activation, % at 3 µM; AID 651955, 2012; shares compounds with TAAR1 antag; hTAAR1 cell line, agonist mode; in the data active = activation above about 37%;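 also: CHO cells stably expressing TAAR1 with calcium dye readout; 0% = DMSO vehicle and 100% = full agonist response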
* = called active by the depositor; . = no result given. A selection: hits, their analogues and other compounds. The true share with any hit is near 3.7%.

SMILES	TAAR1 ag	TAAR1 antag	NS3 helicase inh	rCAG binder	core dimer inh	nonsel antag count	TAAR1 ant conf	Ga16 ag counter	TAAR1 ag count
C=CC[C@H](CC(=O)N(CCO)Cc1ccccc1)C(=O)N[C@H](COC(=O)[C@H](CC=C)CC(=O)OC(C)(C)C)Cc1ccccc1	10.9	58.5*	.	-7.7	.	24.0*	42.8	5.5	2.6
CN(C(=O)c1cccc(Nc2ccc(-c3ccc4c(c3)OCCO4)nn2)c1)C1CCCCC1	12.8	53.9*	-21.7	8.9	19.7	13.1	31.4	5.2	14.6
Cc1cc(OCC(=O)Nc2ccc(N3CCN(C(=O)c4ccco4)CC3)cc2)cc(C)c1Cl	34.2	85.7*	-1.0	-1.7	7.0	50.7*	71.4*	17.7*	17.5
COC(=O)[C@]12C[C@H](CC(=O)NCC3CCCCC3)C(=O)N(Cc3ccc4c(c3)OCO4)C1=C[C@H](COCc1ccccc1)O[C@@H]2C	-0.6	-28.5	.	6.2	.	.	.	.	.
COc1ccc(NC(=O)CCc2nnc3ccc(N4CCN(c5cccc(OC)c5)CC4)nn23)cc1	8.8	63.2*	-23.2	0.3	13.6	22.6*	39.1	8.7	13.8
O=[N+]([O-])c1c(Nc2ccccc2O)ccc2nonc12	1.3	-0.4	13.6	0.7	-7.0	.	.	.	.
O=C1CC(Nc2ccc(N3CCOCC3)cc2)C(=O)N1c1ccccc1 (configuration not stated)	.	.	26.0	.	3.3	.	.	.	.
CCOc1cc(/C=C/C(=O)NCCc2ccc(S(N)(=O)=O)cc2)ccc1OCC(C)C	6.1	76.4*	10.2	8.2	5.6	24.8*	38.7	4.7	0.9
c1ccc(N(c2ccccc2)c2nc(-n3ccnc3)nc(-n3ccnc3)n2)cc1	33.8	103.9*	-2.9	-2.2	11.8	55.9*	96.3*	27.0*	43.4*
CC(C)[C@H](NS(=O)(=O)c1ccc2c(c1)OCCO2)C(=O)OCC(=O)Nc1cc(Cl)ccc1Cl	21.2	75.6*	-3.2	2.1	4.8	38.8*	61.1*	11.2	11.1
CSc1ccc(C2C(C#N)=C(N)N(c3ccccc3)C3=C2C(=O)CCC3)cc1 (configuration not stated)	2.9	-6.4	11.9	-1.8	26.1	.	.	.	.
CCCOc1ccc(C(=O)NNC(=S)NC(C)=O)cc1	12.9	-13.7	13.9	1.0	0.3	.	.	.	.
COc1cc(/C=C2\SC(=O)N(Cc3ccc(Cl)cc3)C2=O)cc([N+](=O)[O-])c1O	3.4	5.0	9.0	11.5	.	.	.	.	.
COc1ccc(C(=O)OCC(=O)Nc2sccc2C(N)=O)cc1OC	12.0	64.2*	-8.7	4.9	8.7	29.7*	45.8	10.0	10.8
COc1ccc(-c2cc(C(=O)Nc3c(C)n(C)n(-c4ccccc4)c3=O)c3ccccc3n2)c(OC)c1	8.1	53.4*	-5.8	2.6	2.8	25.7*	37.0	6.6	10.6
COc1ccccc1-c1cccc(-c2nc(C(=O)Nc3nccs3)cc3c2[C@H](CCO)N(C(C)=O)C3)c1	6.7	71.4*	.	9.8	.	30.2*	51.3*	7.1	5.5
CCCCNC(=O)C[C@H]1C[C@@]2(C(=O)OC)C(=C[C@H](C(C)(C)C)O[C@@H]2C)N(Cc2ccc(Cl)cc2Cl)C1=O	.	.	.	4.2	.	.	.	.	.
COc1cc(/C=C(\C#N)c2nc3ccccc3[nH]2)cc(Br)c1OCc1ccccc1	7.9	59.8*	-0.6	11.8	35.5	46.9*	56.4*	7.8	4.9
CCCCNc1nc(N(C)c2ccccc2)nc(-n2ccnc2)n1	17.2	50.1*	-5.5	-2.8	3.1	3.4	-4.7	-0.2	0.3
COC(=O)C[C@H]1CC[C@@H]2[C@@H](COc3ccc(NC(=O)C4CCCCC4)cc3C(=O)N2C)O1	.	.	.	0.3	.	.	.	.	.
CCOC(=O)[C@]12CCCC3=C1N(CCC3)C(=O)[C@@H](CC(=O)NCCCN1CCCC1=O)C2	.	.	.	-0.7	.	.	.	.	.
COc1ccc(C(=O)OCCN(C)C2CN(Cc3cn(Cc4ccccc4Cl)nn3)S(=O)(=O)C2)cc1OC (configuration not stated)	.	.	.	2.2	.	.	.	.	.
Cc1ccc(NC(=O)COc2ccc(/C=N/NC(=O)CSCc3ccccc3)cc2)cc1	10.8	18.1	-14.4	1.9	7.4	.	.	.	.
O=C(Nc1ccccc1OC(=O)c1ccc(Cl)cc1)c1ccc(Cl)cc1	0.1	53.9*	13.5	2.2	8.7	-2.4	53.2*	1.4	8.9
COC(=O)[C@H](CCSC)NC(=O)NCc1cccs1	12.4	107.2*	-1.3	-2.1	2.4	-5.2	0.5	-0.1	-1.7
SMILES	TAAR1 ag	TAAR1 antag	NS3 helicase inh	rCAG binder	core dimer inh	nonsel antag count	TAAR1 ant conf	Ga16 ag counter	TAAR1 ag count
Nc1[nH]c(C(=O)c2ccccc2)c(-c2ccc(Cl)cc2F)c1C(=O)NCCc1c[nH]c2ccccc12	2.8	9.6	.	12.3	.	.	.	.	.
C[C@@H]1CCN(C2CC2)S(=O)(=O)c2c(cccc2N2CC[C@@H](O)C2)O1	.	.	.	3.8	.	.	.	.	.
Nc1nc(SCC(=O)N2N=C3/C(=C\c4ccco4)CCCC3C2c2ccco2)n[nH]1 (configuration not stated)	-0.5	-17.6	.	16.0	.	.	.	.	.
Cc1cc(NCCO)nc(-n2nc(C)cc2C)n1	1.3	57.4*	-2.3	-2.6	-2.2	-3.4	-3.9	1.6	1.7
CC(c1ccco1)N(C(=O)c1cc(Cl)cc(Cl)c1)c1ccccn1 (configuration not stated)	4.5	-6.6	0.1	-4.7	-7.8	.	.	.	.
Cc1ccc(C(C)C)c(OCCNC(=O)c2ccccc2O)c1	2.0	57.9*	-3.7	-2.5	-1.2	17.1	40.0	3.2	2.6
Cc1ccc(-c2cc(C(=O)Nc3c(C)n(C)n(-c4ccccc4)c3=O)c3ccccc3n2)cc1	10.1	48.7*	.	1.7	.	29.5*	39.6	5.8	3.1
Cc1cccc(C)c1NC(=O)CN(C)C(=O)c1cccc(S(=O)(=O)N2CCN(c3ccccc3)CC2)c1	0.1	-1.1	1.8	1.0	-0.2	.	.	.	.
CN1CCCN(C(=O)C2CCN(c3ncnc4c3sc3cccc(F)c34)CC2)CC1	.	.	.	7.9	.	.	.	.	.

From PubChem BioAssay
